From ChEMBL document CHEMBL3407343, “Functionalized tetrahydro-1H-pyrido[4,3-b]indoles: a novel chemotype with Sirtuin 2 inhibitory activity” (Eur J Med Chem, 2015)

Assays:
[1] = biological target: T1, NAD-dependent protein deacetylase sirtuin-1 (Homo sapiens) (UniProt Q96EB6); test: Inhibition of human recombinant SIRT1 assessed as deacetylation of N-acetyl lysine residue in p53 (317 to 320) at 10 uM after 30 mins by luciferase-mediated luminescence assay relative to control
T1 sequence (whole entry): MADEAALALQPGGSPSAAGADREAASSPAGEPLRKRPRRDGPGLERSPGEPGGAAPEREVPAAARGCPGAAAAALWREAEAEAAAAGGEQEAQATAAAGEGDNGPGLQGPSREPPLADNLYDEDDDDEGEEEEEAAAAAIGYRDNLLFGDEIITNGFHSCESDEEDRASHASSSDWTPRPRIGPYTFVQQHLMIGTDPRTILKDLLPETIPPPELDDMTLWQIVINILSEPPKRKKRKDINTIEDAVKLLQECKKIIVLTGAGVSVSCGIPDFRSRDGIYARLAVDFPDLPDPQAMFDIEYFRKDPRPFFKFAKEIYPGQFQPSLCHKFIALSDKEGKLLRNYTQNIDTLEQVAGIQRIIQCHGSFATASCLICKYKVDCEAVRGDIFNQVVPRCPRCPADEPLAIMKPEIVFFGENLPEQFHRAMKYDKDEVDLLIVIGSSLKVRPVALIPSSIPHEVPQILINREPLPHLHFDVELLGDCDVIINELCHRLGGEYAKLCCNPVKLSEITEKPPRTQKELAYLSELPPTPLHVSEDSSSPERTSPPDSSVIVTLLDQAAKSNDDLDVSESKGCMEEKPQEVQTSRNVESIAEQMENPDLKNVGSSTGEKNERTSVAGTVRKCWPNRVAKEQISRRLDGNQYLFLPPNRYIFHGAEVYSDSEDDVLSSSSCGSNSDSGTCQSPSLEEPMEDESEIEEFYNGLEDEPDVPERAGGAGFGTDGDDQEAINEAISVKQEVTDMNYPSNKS
Outline: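 Recombinant human SIRT1 at 0.1 unit/well, with the enzyme amount chosen from the mid-linear range of a signal-to-noise titration, in Sirt-Glo buffer. Serially diluted inhibitor in DMSO covers a 10^3-fold range, with 2.5% DMSO final. The single-point screen is at a fixed 10 µM. Enzyme and inhibitor were agitated 30 min at 25 °C, then Sirt-Glo reagent added and shaken another 30 min at 25 °C before luminescence was read. Activity is % of the enzyme-only control after blank subtraction. IC50 comes from a sigmoidal fit of % activity against log concentration, run in triplicate across ≥2 independent experiments.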

Homo sapiens [2] = organism: Homo sapiens; test: Inhibition of protease (unknown origin) using deacetylated peptide as substrate assessed as luminescence at 100 uM after 30 mins relative to control; set-up: scale not given: the % may be the effect or the level left
[3] = biological target: T2, NAD-dependent protein deacetylase sirtuin-2 (Homo sapiens, UniProt Q8IXJ6); test: Inhibition of human recombinant SIRT2 assessed as deacetylation of N-acetyl lysine residue in p53 (317 to 320) after 30 mins by luciferase-mediated luminescence assay
T2 sequence (Q8IXJ6 whole entry): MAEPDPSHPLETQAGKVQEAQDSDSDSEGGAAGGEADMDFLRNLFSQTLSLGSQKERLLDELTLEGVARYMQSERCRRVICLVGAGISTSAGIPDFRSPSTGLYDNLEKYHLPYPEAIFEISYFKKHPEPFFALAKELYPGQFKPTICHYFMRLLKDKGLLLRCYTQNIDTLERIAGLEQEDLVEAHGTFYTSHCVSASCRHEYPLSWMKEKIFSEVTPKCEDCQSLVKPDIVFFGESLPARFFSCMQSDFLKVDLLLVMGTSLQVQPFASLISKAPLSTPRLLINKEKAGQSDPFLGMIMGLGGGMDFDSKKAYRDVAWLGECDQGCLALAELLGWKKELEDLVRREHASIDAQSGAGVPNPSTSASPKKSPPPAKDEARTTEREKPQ

Homo sapiens [4] = organism: Homo sapiens; test: Inhibition of protease (unknown origin) using deacetylated peptide as substrate assessed as luminescence at 10 uM after 30 mins relative to control; set-up: scale not given: the % may be the effect or the level left
Outline: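 Counter-screen without sirtuin: compound from DMSO stock diluted in Sirt-Glo buffer, then Sirt-Glo reagent added carrying non-acetylated control peptide. DMSO was 2.5% v/v. Mixed by shaking 30 min at 25 °C, then luminescence read. Result is % of control (peptide plus reagent in vehicle) after subtracting the vehicle-only blank.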

[5] = Inhibition of luciferase (unknown origin) using deacetylated peptide as substrate assessed as luminescence at 25 uM after 30 mins relative to control; set-up: scale not given: the % may be the effect or the level left
MDA-MB-231 = test: Growth inhibition of human MDA-MB-231 cells after 72 hrs by MTS assay; type: functional, cell-based; details: MDA-MB-231, 72 h
Outline: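 Cells in DMEM with 10% heat-treated FBS and penicillin/streptomycin, subcultured at 85–90% confluence and used within 15 passages. Seeded 2500 cells/well and grown 24 h, then compound was added (0.5% v/v DMSO final) for 72 h at 37 °C, 5% CO2. MTS was added for 4 h in the dark and absorbance read at 490 nm. Viability is corrected for compound and vehicle blanks.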

[6] = Inhibition of luciferase (unknown origin) using deacetylated peptide as substrate assessed as luminescence at 100 uM after 30 mins relative to control; set-up: scale not given: the % may be the effect or the level left

## CCCCCCCCn1c2c(c3cc(-c4ccc(S(C)(=O)=O)cc4)ccc31)CNCC2
[1]
  inhibition: 48.5%
Homo sapiens [2]
  Activity: 94.3%
[3]
  IC50: 3800 nM
Homo sapiens [4]
  Activity: 96.5%
[5]
  Activity: 94.9%
MDA-MB-231
  IC50: 2100 nM
[6]
  Activity: 94.3%
